The list is not random: actives were taken first. Their share in the collection is about 3.1%.
core dimer inh: blocks dimerization of HCV core protein. TR-FRET GST/Flag-core106 dimerization, 1536-well. inhibition, % at 5 µM. 0.33% of 300,000 active. AID 1899;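 active = inhibition above the mean of all tested compounds plus 3 SD, set per screening campaign, cut at about 45% in these data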
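System: GST-tagged and Flag-tagged HCV core protein residues 1-106 / Input: core106 proteins, GST 13.5 nM and Flag 17 nM / Buffer or medium: KF-containing HEPES buffer, pH 7.45, DTT, CHAPS, BSA / Probe or stimulus: Eu-anti-GST and XL665-anti-Flag labelled anti-tag antibodies / Schedule: 4 h, 22.5 °C incubation / Technique: TR-FRET 671 and 617 nm emission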
SUMO HTRF inh: inhibitors of human SUMOylation (UBC9); P63279; HTRF SUMOylation assay, SAE1/SAE2 + UBC9, in vitro; inhibition, % at 35 µM; 0.36% of 290,000 active; in the data active = inhibition above about 50%, passing the limit was not always enough
Target sequence (P63279 whole entry, looked up): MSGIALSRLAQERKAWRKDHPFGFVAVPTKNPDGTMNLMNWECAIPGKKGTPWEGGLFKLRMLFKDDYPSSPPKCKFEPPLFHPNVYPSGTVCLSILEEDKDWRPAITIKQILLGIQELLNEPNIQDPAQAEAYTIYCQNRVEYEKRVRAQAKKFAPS
VIM-2 inhibitor: blocks Pseudomonas aeruginosa VIM-2 metallo-beta-lactamase; AID 1527; 0.89% of 290,000 active; inhibition, % at 5.6 µM; purified VIM-2, nitrocefin hydrolysis, epi-absorbance fluorescence;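 active = inhibition above the mean of all tested compounds plus 3 SD, cutoff set per screening run, cut at about 7.5% in these data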;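 note: red hydrolysis product quenches plate fluorescence so inhibitors raise well fluorescence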
IMP-1 inh: inhibitors of Pseudomonas aeruginosa IMP-1 metallo-beta-lactamase | purified IMP-1, nitrocefin hydrolysis, epi-absorbance fluorescence | inhibition, % at 5.6 µM | 0.45% of 290,000 active | AID 1556;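 active = inhibition above the mean plus 3 SD of all compounds in the same screening run, cut at about 4.5% in these data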
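Assay system: purified recombinant IMP-1 beta-lactamase. Input: IMP-1 0.2 nM before substrate addition. Buffer or medium: Zinc- and detergent-supplemented HEPES buffer, pH 7.1. Schedule: 25 °C, 15 min preincubation, 25 min reaction. Signal: Epi-absorbance fluorescence, 480 nm excitation, 530 nm emission. Evaluation: percent inhibition from optical density relative to buffer-blank wells.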
PHOSPHO1 inh: PHOSPHO1 (human) inhibition; 1.1% of 290,000 active; Q8TCT1; recombinant PHOSPHO1, absorbance phosphatase assay; inhibition, % at 13.3 µM; in the data active = inhibition above about 60%
Target sequence (Q8TCT1 whole entry, looked up): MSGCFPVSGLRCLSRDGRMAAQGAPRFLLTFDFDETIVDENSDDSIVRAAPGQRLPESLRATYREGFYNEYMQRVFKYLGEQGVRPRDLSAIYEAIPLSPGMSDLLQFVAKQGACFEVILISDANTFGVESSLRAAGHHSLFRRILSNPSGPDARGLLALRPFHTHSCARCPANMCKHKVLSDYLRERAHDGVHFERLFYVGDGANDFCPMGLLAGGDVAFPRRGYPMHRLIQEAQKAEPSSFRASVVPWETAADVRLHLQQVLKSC
HCV NS3 hel inh: inhibitors of Hepatitis C virus NS3 helicase; inhibition, % at 10.9 µM; AID 1800; 0.56% of 290,000 active; NS3 helicase DNA unwinding, Cy5 molecular beacon fluorescence;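 active = inhibition above the mean of all tested compounds plus 3 SD, set per campaign, cut at about 35% in these data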
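Assay system: hepatitis C virus NS3 helicase domain fragment enzyme. Also added: annealed dual-labelled DNA beacon duplex, ATP-started. Timing: 1 h reaction at 25 °C, ATP-initiated. Technique: Cy5 fluorescence at 0 and 60 min, beacon hairpin quenching. Evaluation: % inhibition of unwinding. Replication: one well per compound.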
Of the large screens only hits and unclear results are named; the others gave an inactive call.

Cc1ccc(NCc2nc3ccccc3n2C)cc1C	PHOSPHO1 inh 60
Cc1cccc(NC(=S)NNC(=S)NCc2ccccc2)c1	PHOSPHO1 inh 78
COc1ccc(C(=O)NNC(=S)NC(=O)/C=C/c2cccs2)cc1	PHOSPHO1 inh 89.7
COC(=O)C(NNc1ccccc1)(NC(=O)c1ccc(F)cc1)C(F)(F)F (stereo unspecified)	PHOSPHO1 inh 92
COc1ccc(-n2c(SCC(=O)N/N=C(\C)c3cccnc3)nc3ccccc3c2=O)cc1	none
CSCC[C@H](NC(=O)Cc1ccc(Cl)cc1)C(=O)N1CCC2(CC1)NCCc1[nH]cnc12	none (no result: SUMO HTRF inh)
Cc1cc(NC(=O)c2ccc(N3CCCC3)c([N+](=O)[O-])c2)no1	core dimer inh 49
N#Cc1c(SCc2ccccc2)sc(C(=O)c2ccccc2)c1N	PHOSPHO1 inh 73
Cc1ccc(NC(=O)c2c([N+](=O)[O-])c(C(C)(C)C)nn2C)cc1	none
CCCCn1[nH]c(-c2ccccc2)cc1=O	SUMO HTRF inh 80
COc1ccc(C(=O)Nc2nnc(SCC(=O)NCc3ccco3)s2)c(OC)c1	VIM-2 inhibitor 11
Cc1cccc(NC(=S)NNC(=O)CCn2nc(C)c([N+](=O)[O-])c2C)c1	VIM-2 inhibitor 8.2
O=C(OCc1ccc(F)cc1)c1ccc2c(c1)-c1ccccc1C2=O	IMP-1 inh 4.6
O=C(CC1SC(=O)N(c2ccccc2)C1=O)Nc1ccc(Cl)cc1 (stereo unspecified)	none
O=C(Cn1c(SCc2ccccc2)nc2ccccc21)N1CCOCC1	PHOSPHO1 inh 62
CN(C)c1ccc(/C=C/C(=O)c2ccccc2O)cc1	IMP-1 inh 6.0
O=C(CCc1ccc(O)c(O)c1)NNC(=S)Nc1ccc(Br)cc1Cl	none
CCOC(=O)c1cc2c(ccn2C)n1CC(=O)N(Cc1ccccc1)c1ccc(F)cc1	none
Cc1cccc(CSc2nnc(-c3ccccn3)n2N)c1	PHOSPHO1 inh 63
COc1ccc(O)c(-c2[nH]ncc2C(=O)c2cccc(C)c2)c1	IMP-1 inh 5.1
O=C(/C=C/c1cccs1)NC(=S)NNC(=O)c1ccccc1O	none
Cc1cccc(N(C)S(=O)(=O)c2ccc3c(c2)C(C)(C)C(=O)N3C)c1	core dimer inh 54
CCOC(=O)N/N=C(\c1ccccc1)C(O)c1ccccc1 (stereo unspecified)	none
CCN1CCc2c(sc(NC(=O)c3ccc(S(=O)(=O)N4CCCC4)cc3)c2C(=O)NC)C1	VIM-2 inhibitor 8.7
Cc1cccc(N2CCN(S(=O)(=O)c3ccc4c(c3)C(C)(C)C(=O)N4C)CC2)c1C	core dimer inh 47
Cc1ccc(-n2c(C)cc(/C=N/NC(=O)Cn3c4ccccc4c(=O)c4ccccc43)c2C)cc1	core dimer inh 68
O=C(O)c1ccc(S(=O)(=O)c2ccc([N+](=O)[O-])cc2[N+](=O)[O-])cc1	none (no result: PHOSPHO1 inh)
Cc1csc(NC(=O)CSc2nc3ccccc3s2)n1	IMP-1 inh 4.6
O=C(O)/C=C\c1cn(-c2ccccc2)nc1-c1cc2ccccc2o1	SUMO HTRF inh 59
CC(C)CSC1=NSC2=NC(=O)/C(=C\c3coc4ccccc4c3=O)C(=N)N12	none
Cc1cc(-n2cnc(-c3cn[nH]c3C)n2)no1	none
Cc1ccccc1NC(=S)Nc1cccc2cnccc12	SUMO HTRF inh 97, VIM-2 inhibitor 8.0
Cc1cccc(Nc2nc(N)c([N+](=O)[O-])c(NCc3ccccc3)n2)c1	none
O=C(Nc1ccc2nc(-c3ccco3)c(-c3ccco3)nc2c1)N1CCN(c2ccccn2)CC1	PHOSPHO1 inh 98
Cc1ccc(NC(=O)Nc2ncnc3nc[nH]c23)cc1	none
COc1ccc(-n2cc(CN3CCCC3)c(-c3cccc(F)c3)n2)cc1	PHOSPHO1 inh 61.1
COc1ccc(NC(=O)CCCCC(=O)Nc2ccc(OC)cc2OC)c(OC)c1	none (no result: SUMO HTRF inh, VIM-2 inhibitor, IMP-1 inh, PHOSPHO1 inh, HCV NS3 hel inh)
Cn1cccc1Cc1nnc(SCC(=O)NCc2ccccc2)n1-c1ccc(F)cc1	none
Cn1cnnc1Sc1ccc(/C=C(\CCC(=O)O)c2nc3ccccc3s2)cc1[N+](=O)[O-]	none
CO[C@H]1C=CO[C@@]2(C)Oc3c(C)c(O)c4c(O)c(c(C=NN5CCN(C6CCCC6)CC5)c(O)c4c3C2=O)NC(=O)C(C)=CC=C[C@H](C)[C@H](O)[C@@H](C)[C@@H](O)[C@@H](C)[C@H](OC(C)=O)[C@@H]1C	SUMO HTRF inh 52 (no result: core dimer inh)
Fc1ccc(-c2ccnc3nc(-n4cccc4)nn23)cc1	none
COc1ccc(NC(=S)NC(=O)/C=C/c2ccc(F)cc2)cc1	none (no result: core dimer inh)
Cc1nn(CCC(=O)NNC(=S)Nc2ccc(Cl)cc2)c(C)c1[N+](=O)[O-]	none
O=C(c1ccc2c(=O)n(C3CCCC3)c(=S)[nH]c2c1)N1CCc2ccccc21	PHOSPHO1 inh 63
Oc1ccc(Nc2ncnc3c2oc2ccccc23)cc1	none
Cc1oc2cc([N+](=O)[O-])c(O)c([N+](=O)[O-])c2c1C(=O)c1ccc(Cl)cc1	none
CCCCn1c(N)c(N(CC(C)C)C(=O)CCCc2nc3ccccc3c(=O)[nH]2)c(=O)[nH]c1=O	none (no result: SUMO HTRF inh, VIM-2 inhibitor, IMP-1 inh, PHOSPHO1 inh, HCV NS3 hel inh)
CCOC(=O)c1sc2cc([N+](=O)[O-])cc(SCC(C)C)c2c1N	PHOSPHO1 inh 64.0
CCC(C)Nc1nc(-c2c[nH]c3ccccc23)cs1 (stereo unspecified)	none
Cc1ccc2[nH]c(=O)c(CNC(C)C)cc2c1	PHOSPHO1 inh 62
COc1ccccc1CCNC(=O)Cc1cccs1	none
CSC1=N/C(=C\c2cccc(F)c2)C(=O)S1	PHOSPHO1 inh 67
O=C(N/N=C/c1ccc([N+](=O)[O-])o1)c1cc(-c2ccncc2)nc2ccccc12	none
N#Cc1c(NC(=O)CSc2nnnn2C2CCCCC2)sc2c1CCCC2	none
CC(=O)Oc1ccc(C(=O)Nc2cccc(C(=O)c3ccc(C)c(C)c3)c2)cc1	none (no result: SUMO HTRF inh, VIM-2 inhibitor, IMP-1 inh, PHOSPHO1 inh, HCV NS3 hel inh)
CC1CCN(c2ccccc2NC(=S)NC(=O)c2cccs2)CC1	none
CO[C@H]1/C=C/O[C@@]2(C)Oc3c(C)c(O)c4c(O)c(c(C=NN5CCN(C)CC5)c(O)c4c3C2=O)NC(=O)/C(C)=C\C=C\[C@H](C)[C@H](O)[C@@H](C)[C@@H](O)[C@@H](C)[C@H](OC(C)=O)[C@@H]1C	none (no result: SUMO HTRF inh, VIM-2 inhibitor, IMP-1 inh, PHOSPHO1 inh, HCV NS3 hel inh)
Cc1ccc(NC(=O)CCC(=O)c2cccs2)c(O)c1	none
O=C(Cc1ccc(-n2c(=O)c3ccccc3n(Cc3ccccc3Cl)c2=O)cc1)NCC1CCCO1 (stereo unspecified)	IMP-1 inh 4.8
Cc1c(C)c2ccc(OCC(=O)Nc3ccc(S(N)(=O)=O)cc3)c(C)c2oc1=O	VIM-2 inhibitor 7.8
Cc1cccc(C(C)C)c1NC(=O)COC(=O)CCN1C(=O)C2CC=CCC2C1=O (stereo unspecified)	PHOSPHO1 inh 70.2
COc1ccc(OC)c(-c2cc(C(=O)NCCCn3ccnc3)no2)c1	VIM-2 inhibitor 8.4
CCCCN(C)CCCNC(=O)c1cc(=O)[nH]c2ccc(S(=O)(=O)N3CCCCC3C)cc12 (stereo unspecified)	none
Cc1[nH]c2ccc(C(=O)OCC(=O)NC3(C#N)CCCCC3)cc2c1C	none (no result: SUMO HTRF inh, VIM-2 inhibitor, IMP-1 inh, PHOSPHO1 inh, HCV NS3 hel inh)

High-throughput results (PubChem BioAssay)
